Experimental data from PubChem BioAssay.
Results filed as inconclusive are left out.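 Rule for the calls, unless noted: active = viability at or below 27.92% in each of two runs, the all-compound median minus 4 SD; inconclusive = no clear call, values can overlap the other calls; inactive = the rest.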

Key:
[1] = S. cerevisiae growth inhibition in permissive medium (OD615), pilot counter-assay for S. cerevisiae lifespan shortening project, permissive growth control (AID 705;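 active = growth inhibition above 25% in both replicates, a cutoff set 3 SD above the mean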); conditions: OD615, 24 h, at 10 µM, hits give high values
In short: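 Material: engineered DeaD yeast; Compound: one dose 10 µM, DMSO 0.25% final; Detection: absorbance (optical density) at 615 nm; Buffer or medium: permissive raffinose/galactose medium; Timing: 24 h exposure, 30 °C.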

[2] = S. cerevisiae growth inhibition in restrictive medium, OD615, pilot screen, restrictive growth control, yeast lifespan reduction project (AID 706;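 active = growth inhibition above a set limit, 3 SD over mean compound inhibition, in both replicates, cut at about 43% in these data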;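 note: modified DeaD lifespan yeast strain shifted to restrictive glucose medium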); conditions: OD615, 48 h, at 10 µM, hits give high values
In short: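 Buffer or medium: restrictive glucose medium (CSMM-D); test system: modified S. cerevisiae; doses: single dose of 10 µM compound final, 0.25% DMSO; schedule: 48 h compound exposure at 30 °C; detection: absorbance (optical density) measured at 615 nm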

[3] = doxorubicin toxicity protection in MRP-1 cells – H69AR cells, CellTiter-Glo, duplicate, MRP-1 activator project, pilot screen (AID 807;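 active = viability increase at or above a cutoff of the median across tested compounds plus 3 SD, cut at about 8.5% in these data, passing the limit was not always enough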;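 note: compound pretreatment 18-22 h then 72 h combined with doxorubicin; 0% = doxorubicin alone and 100% = vehicle without doxorubicin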); conditions: H69AR viability with doxorubicin, CellTiter-Glo luminescence; at 10 µM; hits give high values
[4] = viability of HCT116 without oncogenic beta-catenin – human colon tumor cells, pilot screen (AID 823;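 active = cell viability at or below a set limit in both duplicate runs, the limit being the all-compound median minus 4 SD, cut at about 23% in these data, passing the limit was not always enough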;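 note: 0% = wells killed by 20 µM Hyamine and 100% = untreated DMSO cell wells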); conditions: HCT116 beta-catenin knockout viability, CellTiter-Glo, 60 h; at 10 µM; hits give low values
[5] = viability of PTEN-null HCT116 cells – cell-based, HCT116 clonal line, CellTiter-Glo, pilot screen (AID 824); conditions: HCT116 PTEN-deleted viability, 60 h, at 10 µM, hits give low values;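 note: 0% = 20 µM Hyamine control and 100% = vehicle cell control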
[6] = RAM pathway blockade in budding yeast – dse1pr::URA3 reporter, 5-FOA selection, pilot screen (AID 869;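 active = inhibition over a set limit, the all-compound mean plus 3 SD, in both replicate runs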;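 note: 0% = DMSO wells with no growth and 100% = 10 µM 1-NA-PP1 with full growth; RAM network block rescues cells from 5-FOA so hits raise OD615 growth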); conditions: S. cerevisiae dse1pr::URA3 5-FOA growth, OD615, 2 d; at 10 µM; hits give high values; strain carries analog-sensitive mutant Cbk1 kinase
[7] = RAM signaling pathway blockade in yeast – S. cerevisiae, Pdr1DBD-CYC8 efflux-inhibited sensitized strain, primary screen (AID 1298;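 active = RAM network inhibition above 8.4% in each of two replicates, 3 SD over the compound average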;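 note: 0% = DMSO untreated cells without growth and 100% = 10 µM 1-NA-PP1 full growth; higher means more yeast growth rescued from 5-FOA killing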); conditions: S. cerevisiae cbk1-as DSE1-URA3 strain, 5-FOA growth OD615, 2 d; at 50 µM; hits give high values

Nc1nc(SCc2ccc(Cl)cc2)ns1
inactive: growth inhibition [1] 10.4% | growth inhibition [2] 7.05% | viability increase [3] 1.03% | viability [4] 98.4% | viability [5] 89.2% | inhibition [6] 0.695% | RAM network inhibition [7] 0.78%

CSc1ccccc1NC(=O)c1cnc2scc(C)n2c1=O
inactive: growth inhibition [1] -16.8% | growth inhibition [2] 3.44% | viability increase [3] -2.05% | viability [4] 87.1% | viability [5] 88.1% | inhibition [6] 0.665% | RAM network inhibition [7] 3.71%

COc1ccc(OC)c(CN2C(=O)c3ccccc3C2C(=O)NCc2cccnc2)c1 (configuration not stated)
inactive: growth inhibition [1] -6.83% | growth inhibition [2] 2.58% | viability increase [3] 0.05% | viability [4] 106% | viability [5] 97.6% | inhibition [6] 0.155% | RAM network inhibition [7] 4.09%

CCOc1ccc(C2c3c(oc4ccccc4c3=O)C(=O)N2CCCN2CCOCC2)cc1OCC (configuration not stated)
inactive: growth inhibition [1] -14% | growth inhibition [2] -31.3% | viability increase [3] -4.89% | viability [4] 102% | viability [5] 88.6% | inhibition [6] 0.48% | RAM network inhibition [7] 1.21%

COc1cc(O)c(NC(C)=O)c2nonc12
inactive: growth inhibition [1] -5.37% | growth inhibition [2] 5.21% | viability increase [3] 0% | viability [4] 101% | viability [5] 107% | inhibition [6] -0.845% | RAM network inhibition [7] -1.46%

C#CC(C)(C)NC(=O)CSc1nc2c(c(=O)n(C)c(=O)n2C)n1CCCC
inactive: growth inhibition [1] -15.3% | growth inhibition [2] -13.7% | viability increase [3] 1.86% | viability [4] 102% | viability [5] 89.4% | inhibition [6] 2.11% | RAM network inhibition [7] 1.45%

Cc1cccc2sc(NC(=O)CCNS(=O)(=O)c3cccc4nonc34)nc12
inactive: growth inhibition [1] -11.1% | growth inhibition [2] -6.5% | viability increase [3] -5.31% | viability [4] 86.1% | viability [5] 80.7% | inhibition [6] 2.71% | RAM network inhibition [7] 7.24%

CCCCS(=O)CC(CS(=O)CCCC)OC(=O)c1ccccc1 (configuration not stated)
inactive: growth inhibition [1] 4.33% | growth inhibition [2] 5.83% | viability increase [3] -1.89% | viability [4] 102% | viability [5] 96.1% | inhibition [6] 0.405% | RAM network inhibition [7] 2.4%

O=C(c1csc2c1CCCC2)n1cccn1
inactive: growth inhibition [1] 13.2% | growth inhibition [2] 15.7% | viability increase [3] -0.86% | viability [4] 98.7% | viability [5] 106% | inhibition [6] 1.69% | RAM network inhibition [7] -0.11%

Cc1cc(Nc2ccc(C(C)C)cc2)n2ncnc2n1
inactive: growth inhibition [1] -6.6% | growth inhibition [2] 7.39% | viability increase [3] -0.35% | viability [4] 95.2% | viability [5] 85.2% | inhibition [6] 0.465% | RAM network inhibition [7] 5.75%

CCOC(=O)N1CCN(C(=O)NC23CC4CC(CC(C4)C2)C3)CC1
inactive: growth inhibition [1] -2.78% | growth inhibition [2] -5.79% | viability increase [3] -2.4% | viability [4] 95.7% | viability [5] 92.1% | inhibition [6] 2.83% | RAM network inhibition [7] 3.57%

O=C(CSc1nc2c(c(=O)n1-c1ccc(Cl)cc1)SCC2)NCc1ccco1
inactive: growth inhibition [1] -4.73% | growth inhibition [2] -0.115% | viability increase [3] -4.49% | viability [4] 86.2% | viability [5] 89% | inhibition [6] 0.225% | RAM network inhibition [7] 4.2%

Cc1ccc(OCCn2c(C)c(/C=N/n3cnnc3)c3ccccc32)cc1
inactive: growth inhibition [1] 8.46% | growth inhibition [2] 22.9% | viability increase [3] -6.55% | viability [4] 81.5% | viability [5] 76% | inhibition [6] 0.8% | RAM network inhibition [7] 1.89%

O=C(CCNS(=O)(=O)c1cccc2nonc12)NCc1cccs1
inactive: growth inhibition [1] -0.555% | growth inhibition [2] -14.2% | viability increase [3] -1.88% | viability [4] 96.3% | viability [5] 89.1% | inhibition [6] 2.46% | RAM network inhibition [7] 1.92%

CCOC(=O)Nc1ccc2c(c1)N(C(=O)N(CC)CC)c1ccccc1CC2
inactive: growth inhibition [1] -8.36% | growth inhibition [2] -26.2% | viability increase [3] -3.07% | viability [4] 71.6% | viability [5] 71.3% | inhibition [6] 2.9% | RAM network inhibition [7] 2.11%

CCOc1ccc(C2NC(=O)c3n[nH]c(C)c32)cc1 (configuration not stated)
inactive: growth inhibition [1] -3.56% | growth inhibition [2] 8.35% | viability increase [3] 1.63% | viability [4] 107% | viability [5] 103% | inhibition [6] 1.07% | RAM network inhibition [7] 0.36%

COc1cccc(NC=C2C(=O)OC3(CCCCC3)OC2=O)c1
inactive: growth inhibition [1] -8.74% | growth inhibition [2] 5.97% | viability increase [3] -1.85% | viability [4] 95.1% | viability [5] 104% | inhibition [6] 2.04% | RAM network inhibition [7] 5.16%

Cc1cc(C)n(-c2nncc(-c3ccccc3)n2)n1
inactive: growth inhibition [1] 14% | growth inhibition [2] 34.6% | viability increase [3] -2.22% | viability [4] 98.9% | viability [5] 95.6% | inhibition [6] 1.86% | RAM network inhibition [7] 0.92%

CCOc1ccc(C(C)NC(=O)CCC(=O)O)cc1 (configuration not stated)
inactive: growth inhibition [1] -4.12% | growth inhibition [2] -1.54% | viability increase [3] -1.24% | viability [4] 93.4% | viability [5] 89% | inhibition [6] 1.27% | RAM network inhibition [7] 0.68%

CN(CCO)c1ncnc2nc[nH]c12
inactive: growth inhibition [1] -10.4% | growth inhibition [2] -7.77% | viability increase [3] 0.3% | viability [4] 104% | viability [5] 93.2% | inhibition [6] 1.36% | RAM network inhibition [7] 1.71%

Cc1c(C(=O)N2CCCc3ccccc32)sc2nc(-c3ccccc3)cn12
inactive: growth inhibition [1] -8.77% | growth inhibition [2] 0.195% | viability increase [3] -2.82% | viability [4] 65.9% | viability [5] 68.4% | inhibition [6] 2.46% | RAM network inhibition [7] 5.58%

CCOC(=O)c1ccc(NC(=O)CCC(=O)OC)cc1
inactive: growth inhibition [1] 5.7% | growth inhibition [2] -1.83% | viability increase [3] -1.2% | viability [4] 96.8% | viability [5] 98.3% | inhibition [6] 1.98% | RAM network inhibition [7] 3.41%

Cc1nc2ccccc2c(=O)n1NC(=O)c1c(O)c2ccccc2n(C)c1=O
inactive: growth inhibition [1] -5.41% | growth inhibition [2] 7.71% | viability increase [3] -2.45% | viability [4] 100% | viability [5] 99% | inhibition [6] 0.995% | RAM network inhibition [7] 0.88%

CCC(=O)c1ccc(CCCCCC(=O)O)s1
inactive: growth inhibition [1] 4.35% | growth inhibition [2] -7.41% | viability increase [3] -0.1% | viability [4] 98.2% | viability [5] 98.7% | inhibition [6] 1.34% | RAM network inhibition [7] 3.2%

CC1(C)Cc2c(c(N3CCOCC3)nc3sc(C(=O)N4CCCCC4)c(N)c23)CO1
inactive: growth inhibition [1] 2.35% | growth inhibition [2] 29.3% | viability increase [3] -4.48% | viability [4] 100% | viability [5] 96.6% | inhibition [6] 2.62% | RAM network inhibition [7] 3.43%

O=C(C1CCC(Cn2c(=O)[nH]c3ccccc3c2=O)CC1)N1CCN(c2ccccc2)CC1 (configuration not stated)
inactive: growth inhibition [1] -14.3% | growth inhibition [2] -1.08% | viability increase [3] 2.93% | viability [4] 82.6% | viability [5] 67.6% | inhibition [6] 1.81% | RAM network inhibition [7] 6.69%

CCC(C)Nc1ncnc2c1cnn2Cc1ccc(Cl)cc1 (configuration not stated)
inactive: growth inhibition [1] -13.7% | growth inhibition [2] -18.8% | viability increase [3] 6.18% | viability [4] 85.5% | viability [5] 86.7% | inhibition [6] -0.295% | RAM network inhibition [7] 2.14%

Cc1ccccc1C(=O)NCCN=C1NS(=O)(=O)c2ccccc21
inactive: growth inhibition [1] -7.76% | growth inhibition [2] 10.5% | viability increase [3] 0.1% | viability [4] 113% | viability [5] 103% | inhibition [6] 0.69% | RAM network inhibition [7] 1.88%

COc1ccc(C2C(C(=O)Nc3cccc(C)n3)c3ccccc3C(=O)N2C)cc1 (configuration not stated)
inactive: growth inhibition [1] -11.3% | growth inhibition [2] -6.23% | viability increase [3] -0.69% | viability [4] 101% | viability [5] 93.9% | inhibition [6] 1.39% | RAM network inhibition [7] 2.93%

CSc1cccc(NC(=O)CN(c2ccc(C)cc2C)S(C)(=O)=O)c1
inactive: growth inhibition [1] -12.5% | growth inhibition [2] -9.39% | viability increase [3] -1.07% | viability [4] 76.8% | viability [5] 67.8% | inhibition [6] 1.02% | RAM network inhibition [7] 2.43%

COc1cccc(-n2c(Cc3cc(=O)[nH]c(=O)[nH]3)nnc2SCc2cccnc2)c1
inactive: growth inhibition [1] -7.23% | growth inhibition [2] -2.88% | viability increase [3] 0.52% | viability [4] 106% | viability [5] 102% | inhibition [6] 0% | RAM network inhibition [7] 0.9%

CC1(C)CC(=O)C2=C(C1)Nc1ccccc1NC2c1nc2ccccc2[nH]1 (configuration not stated)
inactive: growth inhibition [1] -10.1% | growth inhibition [2] 1.04% | viability increase [3] -3.97% | viability [4] 100% | viability [5] 95.7% | inhibition [6] 1.65% | RAM network inhibition [7] 1.45%

COc1ccc2c(c1)CC(C1(O)C(=O)N(C)c3ccccc31)C2=O (configuration not stated)
inactive: growth inhibition [1] 2.02% | growth inhibition [2] -8.81% | viability increase [3] -3.79% | viability [4] 94% | viability [5] 93.3% | inhibition [6] 0.845% | RAM network inhibition [7] 2.96%

Cn1nnnc1SCc1ccc(F)cc1
inactive: growth inhibition [1] -3.69% | growth inhibition [2] -4.48% | viability increase [3] -0.09% | viability [4] 98.1% | viability [5] 108% | inhibition [6] 1.25% | RAM network inhibition [7] 2.61%

Cc1cccc(C)c1Nc1nc2ccccc2o1
inactive: growth inhibition [1] -7.32% | growth inhibition [2] 11.5% | viability increase [3] -0.76% | viability [4] 93.3% | viability [5] 94.3% | inhibition [6] 1.97% | RAM network inhibition [7] -0.32%

O=C(CCCC(=O)n1cnc2ccccc21)n1cnc2ccccc21
inactive: growth inhibition [1] -3.46% | growth inhibition [2] 4.09% | viability increase [3] -1.98% | viability [4] 96.2% | viability [5] 92.9% | inhibition [6] 1.08% | RAM network inhibition [7] 0.98%
